Tests used:
[1] = target: T1, Sterol O-acyltransferase 1 (Rattus norvegicus) (UniProt O70536); experiment: Percent change in plasma total cholesterol in an acute cholesterol-fed rat model of hypercholesterolemia, dose at 30 mg/kg; assay type: functional, organism-based; parameters: dose 30 mg/kg
T1 sequence (whole entry): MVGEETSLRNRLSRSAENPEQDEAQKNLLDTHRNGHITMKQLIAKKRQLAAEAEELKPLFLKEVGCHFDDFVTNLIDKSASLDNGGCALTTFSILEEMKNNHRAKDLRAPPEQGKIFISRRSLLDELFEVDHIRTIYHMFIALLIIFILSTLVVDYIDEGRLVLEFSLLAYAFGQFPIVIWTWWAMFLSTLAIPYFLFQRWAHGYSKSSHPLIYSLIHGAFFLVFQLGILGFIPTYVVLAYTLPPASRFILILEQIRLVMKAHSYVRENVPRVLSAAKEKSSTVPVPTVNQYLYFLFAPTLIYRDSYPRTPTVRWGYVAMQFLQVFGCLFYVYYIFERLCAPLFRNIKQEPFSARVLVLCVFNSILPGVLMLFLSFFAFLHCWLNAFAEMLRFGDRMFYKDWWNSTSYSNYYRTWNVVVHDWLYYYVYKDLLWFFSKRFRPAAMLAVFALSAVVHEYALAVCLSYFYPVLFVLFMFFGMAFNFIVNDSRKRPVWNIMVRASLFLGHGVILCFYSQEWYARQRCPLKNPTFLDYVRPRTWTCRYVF

O-acyltransferase = O-acyltransferase (Oryctolagus cuniculus, UniProt G1SFD9); experiment: (§1) Acyl coenzyme A:cholesterol acyltransferase 1 inhibition in vitro measured in rabbit intestinal microsomes; parameters: species or system Intestine
[2] = target: T1, Sterol O-acyltransferase 1 (Rattus norvegicus); experiment: Percent change in plasma total cholesterol in an acute cholesterol-fed rat model of hypercholesterolemia, dose at 3 mg/kg; assay type: functional, organism-based; parameters: dose 3 mg/kg
Rattus norvegicus [3] = experiment: Percent change in non-HDL-C Dose at 30 mg/kg; assay type: functional
Summary of the method: (§2)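 Chronic rat model of pre-established hypercholesterolemia: 1 week on high-cholesterol diet, then compound dosed orally once daily for 1 week. Plasma total cholesterol, HDL-C and non-HDL-C expressed as percent change versus control; p < 0.05 flagged.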

Rattus norvegicus [4] = experiment: Percent change in HDL-CDose at 30 mg/kg; assay type: functional; summary of the method: as §2
[5] = target: T1, Sterol O-acyltransferase 1 (Rattus norvegicus); experiment: Percent change in plasma TC in the chronic C-fed rat model of pre-established hypercholesterolemia. Dose at 30 mg/kg; assay type: functional, organism-based; parameters: dose 30 mg/kg; summary of the method: as §2
[6] = target: T2, Acyl-CoA:cholesterol acyltransferase (Oryctolagus cuniculus) (UniProt Q95214); experiment: as §1; conditions: Intestine, concentration not given here
T2 sequence (whole entry): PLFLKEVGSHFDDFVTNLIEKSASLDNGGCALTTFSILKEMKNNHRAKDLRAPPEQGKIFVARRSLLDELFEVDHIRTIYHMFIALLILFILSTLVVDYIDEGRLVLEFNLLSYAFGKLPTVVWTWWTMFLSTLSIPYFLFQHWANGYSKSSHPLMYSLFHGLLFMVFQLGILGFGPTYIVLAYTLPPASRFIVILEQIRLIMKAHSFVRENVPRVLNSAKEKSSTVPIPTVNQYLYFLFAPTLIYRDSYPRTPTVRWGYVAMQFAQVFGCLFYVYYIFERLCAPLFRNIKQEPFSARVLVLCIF
Summary of the method: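 ACAT activity in intestinal microsomes from cholesterol-fed rabbits, measured by incubation with 14C-labeled oleoyl-CoA; IC50 is the micromolar concentration giving 50% inhibition of enzyme activity.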

Canis familiaris [7] = experiment: Percent change in plasma cholesterol in dog at 3 mg/kg; assay type: functional, Canis lupus familiaris
Summary of the method: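 Cholesterol-fed female Beagle dogs given bulk drug in capsules before meals, daily for 1 week, at 3 mg/kg po. Plasma total cholesterol compared before and after treatment as percent change; paired two-tailed t-test, n = 6.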

Rattus norvegicus [8] = experiment: Percent change in non-HDL-C,Dose at 3 mg/kg; assay type: functional; summary of the method: as §2
Rattus norvegicus [9] = experiment: Percent change in HDL-C,Dose at 3 mg/kg; assay type: functional; summary of the method: as §2
Rattus norvegicus [10] = experiment: Percent change in non-HDL-C,Dose at 30 mg/kg; assay type: functional; summary of the method: as §2
Rattus norvegicus [11] = experiment: Percent change in plasma TC in the chronic C-fed rat model of pre-established hypercholesterolemia, dose at 3 mg/kg; assay type: functional; summary of the method: as §2
Rattus norvegicus [12] = experiment: Percent change in non-HDL-C,Dose at 10 mg/kg; assay type: functional; summary of the method: as §2
Rattus norvegicus [13] = experiment: Percent change in plasma TC in the chronic C-fed rat model of pre-established hypercholesterolemia. Dose at 10 mg/kg; assay type: functional; summary of the method: as §2
Rattus norvegicus [14] = experiment: Percent change in HDL-C,Dose at 30 mg/kg; assay type: functional; summary of the method: as §2
Canis familiaris [15] = experiment: mean blood drug concentration in dog, compound Dose at 3 mg/kg; assay type: ADME, organism-based, Canis lupus familiaris; parameters: dose 3 mg/kg; conditions: in vivo
Summary of the method: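 Cholesterol-fed Beagle dogs dosed at 3 mg/kg. Plasma drug measured by HPLC on a C8 column, acetonitrile/water 4:1 eluent, detection at 190 nm, with a related analog as internal standard. Quantitation limit 40 ng/mL; mean of 6 animals.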

Rattus norvegicus [16] = experiment: Percent change in HDL-C,Dose at 10 mg/kg; assay type: functional; summary of the method: as §2

Row | Structure (SMILES) | Delta TC [1] [%] | IC50 (O-acyltransferase) [µM] | Delta TC [2] [%] | also measured
1 | CCCCN1NN=C(NC(=O)Nc2c(C(C)C)cccc2C(C)C)N1 | -26 | 0.092 | – | –
2 | CCCCCCCCCCCCCc1cc(NC(=O)Nc2c(C(C)C)cccc2C(C)C)on1 | -62 | 0.013 | -51 | Non-HDL-C (Rattus norvegicus [3]): -65%; Delta HDL-C (Rattus norvegicus [4]): 111%; Delta TC [5]: -53%
3 | CCCCCCCCCCCCc1n[nH]c(NC(=O)Nc2c(C(C)C)cccc2C(C)C)n1 | 12 | 4.2 | – | –
4 | CCCCCCCCCCCc1nnc(NC(=O)Nc2c(C(C)C)cccc2C(C)C)s1 | -61 | 0.039 | – | –
5 | CCCCCCCCCCCCCCCCN1NN=C(NC(=O)Nc2c(C(C)C)cccc2C(C)C)N1 | -67 | 0.057 | -43 | –
6 | CCCCCCCCCCCCN1NN=C(CNC(=O)Nc2c(OC)cc(OC)cc2OC)N1 | -40 | 0.15 | – | –
7 | CCCCCCCCCCCCN1NN=C(CNC(=O)Nc2c(C(C)C)cccc2C(C)C)N1 | -58 | 0.012 | -31 | –
8 | CCCCCCCCCCCCn1cnnc1NC(=O)Nc1c(C(C)C)cccc1C(C)C | -28 | – | – | –
9 | CCCCCCCCCCc1sc(NC(=O)Nc2c(C(C)C)cccc2C(C)C)nc1C | -33 | 0.12 | – | –
10 | CCCCCCCCCCCCc1coc(NC(=O)Nc2c(C(C)C)cccc2C(C)C)n1 | -55 | 0.063 | – | –
11 | COC(=O)CCCCCCCCCCN1NN=C(NC(=O)Nc2c(C(C)C)cccc2C(C)C)N1 | -23 | 4.7 | – | –
12 | CCCCCCCCCCCCC[S+]([O-])c1n[nH]c(NC(=O)Nc2c(C(C)C)cccc2C(C)C)n1 (centres undefined) | -6 | 1.7 | – | –
13 | CCCCCCCCCCCCN1NN=C(NC(=O)Nc2c(OC)cc(OC)cc2OC)N1 | -75 | 0.066 | -69 | –
14 | CCCCCCCCCCN1NN=C(NC(=O)Nc2c(C(C)C)cccc2C(C)C)N1 | -62 | 0.014 | -35 | –
15 | CCCCCCCCCc1nnc(NC(=O)Nc2c(C(C)C)cccc2C(C)C)s1 | -39 | 0.15 | – | –
16 | CCCCCCCCCCn1nnnc1NC(=O)Nc1c(C(C)C)cccc1C(C)C | -65 | – | -22 | –
17 | CCCCCCN1NN=C(NC(=O)Nc2c(C(C)C)cccc2C(C)C)N1 | -59 | 0.073 | -21 | –
18 | CCCCCCCCCCCN1NN=C(NC(=O)Nc2c(C(C)C)cccc2C(C)C)N1 | -70 | 0.009 | -63 | –
19 | CC(C)=CCC/C(C)=C/Cn1nnc(NC(=O)Nc2c(C(C)C)cccc2C(C)C)n1 | -27 | 0.063 | – | –
20 | CCCCCCCCCN1NN=C(NC(=O)Nc2c(C(C)C)cccc2C(C)C)N1 | -65 | 0.031 | 1 | –

Row | Structure (SMILES) | Delta TC [1] [%] | IC50 (O-acyltransferase) [µM] | Delta TC [2] [%] | also measured
21 | CCCCCCCCCCCCn1nnnc1NC(=O)Nc1c(OC)cc(OC)cc1OC | – | – | – | inhibition [6]: 28%
22 | CCCCCCCCCCCCCN1NN=C(NC(=O)Nc2c(C(C)C)cccc2C(C)C)N1 | -67 | 0.009 | -67 | Delta plasma cholesterol (Canis familiaris [7]): -47%; Non-HDL-C (Rattus norvegicus [8]): -47%; Delta HDL-C (Rattus norvegicus [9]): 21%; Non-HDL-C (Rattus norvegicus [10]): -76%; Delta TC (Rattus norvegicus [11]): -52%; Non-HDL-C (Rattus norvegicus [12]): -73%; Delta TC (Rattus norvegicus [13]): -64%; Delta HDL-C (Rattus norvegicus [14]): 113%; Plasma level (Canis familiaris [15]): 76.7 ng/mL; Delta TC [5]: -66%; Delta HDL-C (Rattus norvegicus [16]): 113%
23 | CCCCCCCCCCCCCSc1nnc(NC(=O)Nc2c(C(C)C)cccc2C(C)C)n1C(C)=O | -21 | 0.68 | – | –
24 | CCCCCCCCCCCCc1cc(NC(=O)Nc2c(C(C)C)cccc2C(C)C)on1 | -61 | 0.019 | -58 | Non-HDL-C (Rattus norvegicus [3]): -68%; Delta HDL-C (Rattus norvegicus [14]): 100%; Delta TC [5]: -56%
25 | CCCCCCCCCCCCCSc1n[nH]c(NC(=O)Nc2c(C(C)C)cccc2C(C)C)n1 | 12 | – | – | –
26 | CCCCCCCCN1NN=C(NC(=O)Nc2c(C(C)C)cccc2C(C)C)N1 | -67 | 0.059 | -24 | –
27 | CCCCCCCCCCCc1csc(NC(=O)Nc2c(C(C)C)cccc2C(C)C)n1 | -29 | 0.15 | – | –
28 | CCCCCCCCCCCCCCc1cc(NC(=O)Nc2c(C(C)C)cccc2C(C)C)on1 | -64 | 0.028 | -44 | Non-HDL-C (Rattus norvegicus [3]): -18%; Delta HDL-C (Rattus norvegicus [4]): 16%; Delta TC [5]: -16%
29 | CC(C)c1cccc(C(C)C)c1NC(=O)Nc1nnn(CCCCCCCCCCCOC2CCCCO2)n1 (centres undefined) | -53 | 0.037 | -28 | –
30 | CCCCCCCCCCCCn1ncnc1NC(=O)Nc1c(C(C)C)cccc1C(C)C | -36 | 0.25 | – | –
31 | CCCCCCCCCCCCCc1nnc(NC(=O)Nc2c(C(C)C)cccc2C(C)C)o1 | -62 | 0.018 | -34 | –
32 | CC(C)c1cccc(C(C)C)c1NC(=O)Nc1nnn(CCCCCCCCCCCO)n1 | -28 | 0.032 | – | –
33 | CC(C)c1cccc(C(C)C)c1NC(=O)Nc1nn[nH]n1 | -19 | – | – | –
34 | CCCCCCCCCCCCCc1nnc(NC(=O)Nc2c(C(C)C)cccc2C(C)C)s1 | -46 | 0.036 | – | –
35 | CC(C)c1cccc(C(C)C)c1NC(=O)NC1=NN(Cc2ccccc2)NN1 | -27 | 0.37 | – | –
36 | CCCCCCCCCCCCn1cnc(NC(=O)Nc2c(C(C)C)cccc2C(C)C)c1 | – | 0.035 | – | –
37 | CC(C)c1cccc(C(C)C)c1NC(=O)Nc1nnn[nH]1 | – | > 10 | – | –
38 | CCCCCCCCCCCCn1cnc(NC(=O)Nc2c(C(C)C)cccc2C(C)C)n1 | -30 | 0.12 | – | –
39 | CCCCCCCCCCCCCS(=O)(=O)c1n[nH]c(NC(=O)Nc2c(C(C)C)cccc2C(C)C)n1 | -11 | 4.7 | – | –
40 | CCCCCCCCCCCCn1nnnc1NC(=O)Nc1c(C(C)C)cccc1C(C)C | -57 | 0.21 | -45 | –
